Activity calls are given as the source filed them. The rule behind the calls is not given here.
Key:
[1] = tested on: HOP-62; test: Growth inhibition of human HOP62 cells after 48 hrs by sulforhodamine B assay; type: functional, cell-based; settings: HOP-62, 48 h; for CC50: read-out: LC50 (the source's name)
Outline: (§1)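 Cells grown in RPMI 1640 with 5% FBS and 2 mM L-glutamine, seeded at 5,000–40,000 cells/well according to doubling time. After 24 h, time-zero plates are TCA-fixed. Five concentrations (10-fold or ½log dilutions, DMSO stocks) are applied for 48 h at 37 °C, 5% CO₂. Cells are TCA-fixed, SRB-stained and read at 515 nm. IC₅₀ is taken from [(Ti−Tz)/(C−Tz)]×100 = 50.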

[2] = tested on: BT-549; test: Cytotoxicity against human BT549 cells assessed as cell growth at 1 uM after 48 hrs by sulforhodamine B assay; type: functional; settings: BT-549, 48 h, read-out: Activity
Outline: (§2)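 Cells grown in RPMI 1640 with 5% FBS and 2 mM L-glutamine, seeded at 5,000–40,000 cells/well by doubling time. Time-zero plates TCA-fixed after 24 h. Five concentrations (10-fold or half-log dilutions from DMSO stock) added; 48 h at 37 °C, 5% CO2. Cold TCA fixation (final 10%, 60 min, 4 °C), 0.4% SRB stain, dye solubilized in 10 mM trizma base, A515.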

[3] = tested on: MOLT-4; test: Cytotoxicity against human MOLT4 cells assessed as cell growth at 0.001 uM after 48 hrs by sulforhodamine B assay; type: functional; settings: MOLT-4, 48 h, read-out: Activity
[4] = tested on: A549; test: Cytotoxicity against human A549 cells assessed as cell growth at 0.01 uM after 48 hrs by sulforhodamine B assay; type: functional; settings: A549, 48 h, read-out: Activity; outline: as §2
[5] = Growth inhibition of human Hs 578T cells after 48 hrs by sulforhodamine B assay; type: functional, cell-based; settings: for CC50: read-out: LC50 (the source's name); outline: as §1
[6] = tested on: SNB-75; test: Cytotoxicity against human SNB75 cells assessed as cell growth at 0.01 uM after 48 hrs by sulforhodamine B assay; type: functional; settings: SNB-75, 48 h, read-out: Activity
[7] = tested on: NCI-H322M; test: Cytotoxicity against human NCI-H322M cells assessed as cell growth at 0.001 uM after 48 hrs by sulforhodamine B assay; type: functional; settings: read-out: Activity
[8] = tested on: SF-539; test: Cytotoxicity against human SF539 cells assessed as cell growth at 0.01 uM after 48 hrs by sulforhodamine B assay; type: functional; settings: SF-539, 48 h, read-out: Activity
[9] = tested on: A498; test: Cytotoxicity against human A498 cells assessed as cell growth at 0.01 uM after 48 hrs by sulforhodamine B assay; type: functional; settings: A498, 48 h, read-out: Activity; outline: as §2
[10] = tested on: HCT-116; test: Cytotoxicity against human HCT116 cells assessed as cell growth at 1 uM after 48 hrs by sulforhodamine B assay; type: functional; settings: HCT-116, 48 h, read-out: Activity
[11] = tested on: MOLT-4; test: Cytotoxicity against human MOLT4 cells assessed as cell growth at 1 uM after 48 hrs by sulforhodamine B assay; type: functional; settings: MOLT-4, 48 h, read-out: Activity
[12] = tested on: K562; test: Cytotoxicity against human K562 cells assessed as cell growth at 1 uM after 48 hrs by sulforhodamine B assay; type: functional; settings: K562, 48 h, read-out: Activity
[13] = tested on: A498; test: Cytotoxicity against human A498 cells assessed as cell growth at 0.001 uM after 48 hrs by sulforhodamine B assay; type: functional; settings: A498, 48 h, read-out: Activity; outline: as §2
[14] = tested on: OVCAR-5; test: Cytotoxicity against human OVCAR5 cells assessed as cell growth at 10 uM after 48 hrs by sulforhodamine B assay; type: functional; settings: OVCAR-5, 48 h, read-out: Activity
[15] = tested on: OVCAR-8; test: Cytotoxicity against human OVCAR8 cells assessed as cell growth at 1 uM after 48 hrs by sulforhodamine B assay; type: functional; settings: OVCAR-8, 48 h, read-out: Activity
[16] = tested on: NCI-H23; test: Cytotoxicity against human NCI-H23 cells assessed as cell growth at 0.01 uM after 48 hrs by sulforhodamine B assay; type: functional; settings: NCI-H23, 48 h, read-out: Activity
[17] = tested on: IGROV-1; test: Cytotoxicity against human IGROV1 cells assessed as cell growth at 1 uM after 48 hrs by sulforhodamine B assay; type: functional; settings: IGROV-1, 48 h, read-out: Activity
[18] = tested on: U-251; test: Growth inhibition of human U251 cells after 48 hrs by sulforhodamine B assay; type: functional, cell-based; settings: for CC50: read-out: LC50 (the source's name); outline: as §1
[19] = tested on: NCI/ADR-RES; test: Growth inhibition of human NCI/ADR-RES cells after 48 hrs by sulforhodamine B assay; type: functional, cell-based; settings: for CC50: read-out: LC50 (the source's name); outline: as §1
[20] = tested on: A498; test: Cytotoxicity against human A498 cells assessed as cell growth at 1 uM after 48 hrs by sulforhodamine B assay; type: functional; settings: A498, 48 h, read-out: Activity; outline: as §2
[21] = tested on: EKVX; test: Cytotoxicity against human EKVX cells assessed as cell growth at 0.01 uM after 48 hrs by sulforhodamine B assay; type: functional; settings: read-out: Activity
[22] = tested on: KM12; test: Cytotoxicity against human KM12 cells assessed as cell growth at 0.001 uM after 48 hrs by sulforhodamine B assay; type: functional; settings: KM12, 48 h, read-out: Activity
[23] = tested on: KM12; test: Cytotoxicity against human KM12 cells assessed as cell growth at 1 uM after 48 hrs by sulforhodamine B assay; type: functional; settings: KM12, 48 h, read-out: Activity
[24] = tested on: HOP-92; test: Growth inhibition of human HOP92 cells after 48 hrs by sulforhodamine B assay; type: functional, cell-based; outline: as §1
[25] = tested on: UO-31; test: Growth inhibition of human UO31 cells after 48 hrs by sulforhodamine B assay; type: functional, cell-based; settings: UO-31, 48 h; for CC50: read-out: LC50 (the source's name); outline: as §1
[26] = tested on: HCT-15; test: Cytotoxicity against human HCT15 cells assessed as cell growth at 100 nM after 48 hrs by sulforhodamine B assay; type: functional; settings: HCT-15, 48 h, read-out: Activity
[27] = tested on: U-251; test: Cytotoxicity against human U251 cells assessed as cell growth at 100 nM after 48 hrs by sulforhodamine B assay; type: functional; settings: U-251, 48 h, read-out: Activity
[28] = tested on: TK-10; test: Cytotoxicity against human TK10 cells assessed as cell growth at 1 uM after 48 hrs by sulforhodamine B assay; type: functional; settings: TK-10, 48 h, read-out: Activity
[29] = tested on: IGROV-1; test: Cytotoxicity against human IGROV1 cells assessed as cell growth at 0.01 uM after 48 hrs by sulforhodamine B assay; type: functional; settings: IGROV-1, 48 h, read-out: Activity
[30] = tested on: BT-549; test: Cytotoxicity against human BT549 cells assessed as cell growth at 0.001 uM after 48 hrs by sulforhodamine B assay; type: functional; settings: BT-549, 48 h, read-out: Activity; outline: as §2
[31] = tested on: EKVX; test: Growth inhibition of human EKVX cells after 48 hrs by sulforhodamine B assay; type: functional, cell-based; settings: for CC50: read-out: LC50 (the source's name); outline: as §1
[32] = tested on: SF-268; test: Cytotoxicity against human SF268 cells assessed as cell growth at 0.001 uM after 48 hrs by sulforhodamine B assay; type: functional; settings: SF-268, 48 h, read-out: Activity
[33] = Homo sapiens, NCI/ADR-RES, 48 h

CC(=O)Nc1cccc(-c2ccc(-c3ccnc(NC(=O)Nc4cc(C(F)(F)F)cc(C(F)(F)F)c4)n3)cn2)c1.Cl
GI50 [1]: 4.88 µM
IC50 [1]: 4.88 µM
TGI [1]: 26.8 µM
CC50 [1]: > 100 µM
growth at 1 µM [2]: 43%
growth at 0.001 µM [3]: 95%
growth at 0.01 µM [4]: 67%
GI50 [5]: 7.52 µM
IC50 [5]: 7.52 µM
TGI [5]: > 100 µM
CC50 [5]: > 100 µM
growth at 0.01 µM [6]: 71%
growth at 0.001 µM [7]: 91%
growth at 0.01 µM [8]: 78%
growth at 0.01 µM [9]: 92%
growth at 1 µM [10]: -35%
growth at 1 µM [11]: 4%
growth at 1 µM [12]: -1%
growth at 0.001 µM [13]: 95%
growth at 10 µM [14]: -96%
growth at 1 µM [15]: -25%
growth at 0.01 µM [16]: 92%
growth at 1 µM [17]: -2%
GI50 ([18]; Homo sapiens, U-251, 48 h): 2 µM
IC50 ([18]; Homo sapiens, U-251, 48 h): 2 µM
TGI ([18]; Homo sapiens, U-251, 48 h): 5.32 µM
CC50 ([18]; Homo sapiens, U-251, 48 h): 18.9 µM
GI50 [19, 33]: 3.66 µM
TGI [19, 33]: 47.4 µM
IC50 ([19]; Homo sapiens, NCI/ADR-RES, 48 h, read-out: IC50): 3.66 µM
CC50 [19, 33]: > 100 µM
growth at 1 µM [20]: 41%
growth at 0.01 µM [21]: 79%
growth at 0.001 µM [22]: 99%
growth at 1 µM [23]: -10%
LC50 [24]: inactive
TGI [24]: inactive
IC50 ([24]; hop-92): Not Active
GI50 [25]: 5.51 µM
IC50 [25]: 5.51 µM
TGI [25]: 23.2 µM
CC50 [25]: 61.7 µM
growth at 0.1 µM [26]: 90%
growth at 0.1 µM [27]: 85%
growth at 1 µM [28]: 80%
growth at 0.01 µM [29]: 95%
growth at 0.001 µM [30]: 100%
GI50 [31]: 1.44 µM
IC50 [31]: 1.44 µM
TGI [31]: 5.71 µM
CC50 [31]: > 100 µM
growth at 0.001 µM [32]: 95%

CC(=O)c1ccccc1-c1ccc(-c2ccnc(NC(=O)Nc3cc(N4CCOCC4)cc(C(F)(F)F)c3)n2)cn1
GI50 [1]: > 100 µM
IC50 [1]: 4.29 µM
TGI [1]: > 100 µM
CC50 [1]: > 100 µM
growth at 1 µM [2]: 21%
growth at 0.001 µM [3]: 94%
growth at 0.01 µM [4]: 102%
GI50 [5]: > 100 µM
IC50 [5]: 2.87 µM
TGI [5]: > 100 µM
CC50 [5]: > 100 µM
growth at 0.01 µM [6]: 100%
growth at 0.001 µM [7]: 101%
growth at 0.01 µM [8]: 107%
growth at 0.01 µM [9]: 83%
growth at 1 µM [10]: 69%
growth at 1 µM [11]: 86%
growth at 1 µM [12]: 79%
growth at 0.001 µM [13]: 85%
growth at 10 µM [14]: 118%
growth at 1 µM [15]: 41%
growth at 0.01 µM [16]: 99%
growth at 1 µM [17]: 40%
TGI [18]: > 100 µM
GI50 ([18]; Homo sapiens, U-251, 48 h): 5.36 µM
IC50 ([18]; Homo sapiens, U-251, 48 h): 34.9 µM
CC50 ([18]; Homo sapiens, U-251, 48 h): > 100 µM
TGI [19, 33]: > 100 µM
CC50 [19, 33]: > 100 µM
IC50 ([19]; nci/adr-res): Not Active
growth at 1 µM [20]: 83%
growth at 0.01 µM [21]: 94%
growth at 0.001 µM [22]: 103%
growth at 1 µM [23]: 86%
TGI [24]: inactive
GI50 ([24]; Homo sapiens, HOP-92, 48 h): 4.29 µM
IC50 ([24]; Homo sapiens, HOP-92, 48 h, read-out: IC50): 2.95 µM
CC50 ([24]; Homo sapiens, HOP-92, 48 h, read-out: LC50 (the source's name)): > 100 µM
GI50 [25]: > 5.46 µM
IC50 [25]: > 100 µM
TGI [25]: > 100 µM
CC50 [25]: > 100 µM
growth at 0.1 µM [26]: 92%
growth at 0.1 µM [27]: 93%
growth at 1 µM [28]: 32%
growth at 0.01 µM [29]: 96%
growth at 0.001 µM [30]: 101%
GI50 [31]: > 100 µM
IC50 [31]: > 100 µM
TGI [31]: > 100 µM
CC50 [31]: > 100 µM
growth at 0.001 µM [32]: 103%

Source: ChEMBL document CHEMBL1165943, “Design and synthesis of new anticancer pyrimidines with multiple-kinase inhibitory effect” (Bioorg Med Chem, 2010)
